Data taken from publication PMC6435016 (Biophysics and Physicobiology, 2019).

What was measured:
[1] = system: CD28 (biotinylated 41-residue phosphopeptide corresponding to cytoplasmic region of CD28); experiment: SPR binding to immobilized CD28 cytoplasmic phosphopeptide; details: 25°C
[2] = system: intracellular tail of inducible T-cell co-stimulator; experiment: SPR binding to intracellular tail of inducible T-cell co-stimulator; details: data not shown
[3] = CD thermal stability / transition curve at 222 nm; assay type: physicochemical; details: following dissociation of the dimer
Summary of the method: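 Human Grb2 SH2 (residues 60–152) expressed as GST fusion in E. coli BL21(DE3); monomer and dimer split by gel filtration. 0.04 mg mL⁻¹ in PBS pH 7.4, 1.0 cm cell; 222 nm signal heated 20–80°C at 1.0°C min⁻¹. Tm from two-state fit, zero heat-capacity change. Samples heated to 50°C, cooled to 20°C, then rerun by far-UV CD and SEC (PBS, 280 nm).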

[4] = SEC analysis of monomer/dimer state; assay type: physicochemical; details: data not shown
[5] = fluorescence and SEC; similar to Grb2 SH2 dimer dissociating at 40–45°C; ref [39]; cited from earlier work

W121S: Grb2 SH2 mutant, Trp121 replaced by Ser, by site-directed mutagenesis
ability to bind to CD28 ([1]; monomer and dimer of W121S at 800, 1600, 3200, 6400 nM): loses the ability to bind to CD28
binding to intracellular tail of inducible T-cell co-stimulator [2]: could not bind

monomer: SH2 domain of human Grb2 (residues 60–152), monomer fraction purified by gel filtration
Ka,kin ([1]; association constant calculated from the two kinetic rate constants): 117000 M⁻¹
temperature of denaturation of monomer [3]: around 60 °C

B1: Gads SH2: SH2 domain of Grb2-related adaptor downstream of Shc (Gads) (protein)
chain: WFHEGLSRHQAENLLMGKEVGFFIIRASQSSPGDFSISVRHEDDVQHFKVMRDNKGNYFLWTEKFPSLNKLVDYYRTNSISRQKQIFLRDRT
oligomeric state [4]: exists as a monomer with a small population of dimers
thermal transition (dimer to monomer) [5]: A similar transition was recently reported
